Reference: the RNAGym collection of RNA variant scans (doi:10.1002/anie.201605470)

B1: Osa-1-4 twister ribozyme (parent)
chain: CCGCCUAACACUGCCAAUGCCGGUCCCAAGCCCGGAUAAAAGUGGAGGGGGCGG

Variants of: B1
Test: self-cleavage, relative activity (ratio to wild type); higher = more cleavage; co-transcriptional
How it was run: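 A DNA template was synthesised for a 54-nucleotide twister ribozyme from Oryza sativa, with 97 % wild-type base and 1 % of each other base at each of the 48 positions downstream of the cleavage site. The ribozyme cleaved itself co-transcriptionally during 2 h of in vitro transcription at 37 °C. Reverse transcription with a template-switching oligonucleotide, PCR amplification and deep sequencing followed, and cleavage status came from reads with or without upstream sequence. Relative activity is the fraction cleaved normalised to wild type.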

Variant	self-cleavage
CCGCCUAACACCGCCAAUGCCGGUCCCAAGCUCGGAUAAAAGUGGAGGGGGCGG [C32U U12C]	0.08
CCGCCUAACACGGCCAAUGCCGGUCCCAAGCUCGGAUAAAAGUGGAGGGGGCGG [C32U U12G]	0.09
CCGCCUAACACAGCCAAUGCCGGUCCCAAGCUCGGAUAAAAGUGGAGGGGGCGG [C32U U12A]	0.1
CCGCCUAACACUCCCAAUGCCGGUCCCAAGCCAGGAUAAAAGUGGAGGGGGCGG [C33A G13C]	0.01
CCGCCUAACACUACCAAUGCCGGUCCCAAGCCAGGAUAAAAGUGGAGGGGGCGG [C33A G13A]	0.02
CCGCCUAACACUUCCAAUGCCGGUCCCAAGCCAGGAUAAAAGUGGAGGGGGCGG [C33A G13U]	0.02
CCGCCUAACACUGCCAAUGCCGGUCCCAAGCCACGAUAAAAGUGGAGGGGGCGG [C33A G34C]	0.05
CCGCCUAACACUGCCAAUGCCGGUCCCAAGCCAAGAUAAAAGUGGAGGGGGCGG [C33A G34A]	0.08
CCGCCUAACACUGCCAAUGCCGGUCCCAAGCCAUGAUAAAAGUGGAGGGGGCGG [C33A G34U]	0.06
CCGCCUAACACUGCCAAGGCCGGUCCCAAGCUCGGAUAAAAGUGGAGGGGGCGG [C32U U18G]	0.22
CCGCCUAACACUGCCAACGCCGGUCCCAAGCUCGGAUAAAAGUGGAGGGGGCGG [C32U U18C]	0.18
CCGCCUAACACUGCCAAAGCCGGUCCCAAGCUCGGAUAAAAGUGGAGGGGGCGG [C32U U18A]	0.16
CCGCCUAACACUGCCAAUGCCGGUCCCAAGCUCGGAUAAAAGUGGAGGGGUCGG [C32U G51U]	0.05
CCGCCUAACACUGCCAAUGCCGGUCCCAAGCUCGGAUAAAAGUGGAGGGGCCGG [C32U G51C]	0.05
CCGCCUAACACUGCCAAUGCCGGUCCCAAGCUCGGAUAAAAGUGGAGGGGACGG [C32U G51A]	0.07
CCGCCUAACACUGCCAAUGCCGGUCCCAAGCUCGGAUAAAAGUGAAGGGGGCGG [C32U G45A]	0.08
CCGCCUAACACUGCCAAUGCCGGUCCCAAGCUCGGAUAAAAGUGCAGGGGGCGG [C32U G45C]	0.03
CCGCCUAACACUGCCAAUGCCGGUCCCAAGCUCGGAUAAAAGUGUAGGGGGCGG [C32U G45U]	0.04
CCGCCUAACACUGCCAAUGCCGGUCCCAAGCUCGGAUAAAAGUGGAGGGGGCGU [C32U G54U]	0.26
CCGCCUAACACUGCCAAUGCCGGUCCCAAGCUCGGAUAAAAGUGGAGGGGGCGC [C32U G54C]	0.09
CCGCCUAACACUGCCAAUGCCGGUCCCAAGCUCGGAUAAAAGUGGAGGGGGCGA [C32U G54A]	0.1
CCGCCUAACACUGCCAAUGCCGGUCCCAAGCUCGGAUAAAAGUGGAGGGCGCGG [C32U G50C]	0.09
CCGCCUAACACUGCCAAUGCCGGUCCCAAGCUCGGAUAAAAGUGGAGGGUGCGG [C32U G50U]	0.11
CCGCCUAACACUGCCAAUGCCGGUCCCAAGCUCGGAUAAAAGUGGAGGGAGCGG [C32U G50A]	0.1
CCGCCUAACACUGCCAAUGCCGGUCCCAAGCCAGCAUAAAAGUGGAGGGGGCGG [C33A G35C]	0.04

Variant	self-cleavage
CCGCCUAACACUGCCAAUGCCGGUCCCAAGCCAGUAUAAAAGUGGAGGGGGCGG [C33A G35U]	0.07
CCGCCUAACACUGCCAAUGCCGGUCCCAAGCCAGAAUAAAAGUGGAGGGGGCGG [C33A G35A]	0.07
CCGCCUAACACUGCCAAUGCCGCUCCCAAGCCAGGAUAAAAGUGGAGGGGGCGG [C33A G23C]	0.02
CCGCCUAACACUGCCAAUGCCGAUCCCAAGCCAGGAUAAAAGUGGAGGGGGCGG [C33A G23A]	0.06
CCGCCUAACACUGCCAAUGCCGUUCCCAAGCCAGGAUAAAAGUGGAGGGGGCGG [C33A G23U]	0.04
CCGCCUAACACUGCCAAUGCCGGUCCCAAGCCAGGAUAAAAGUGGAGGGAGCGG [C33A G50A]	0.1
CCGCCUAACACUGCCAAUGCCGGUCCCAAGCCAGGAUAAAAGUGGAGGGCGCGG [C33A G50C]	0.08
CCGCCUAACACUGCCAAUGCCGGUCCCAAGCCAGGAUAAAAGUGGAGGGUGCGG [C33A G50U]	0.1
CCGCCUAACACUGCCAAUCCCGGUCCCAAGCCAGGAUAAAAGUGGAGGGGGCGG [C33A G19C]	0.03
CCGCCUAACACUGCCAAUACCGGUCCCAAGCCAGGAUAAAAGUGGAGGGGGCGG [C33A G19A]	0.07
CCGCCUAACACUGCCAAUUCCGGUCCCAAGCCAGGAUAAAAGUGGAGGGGGCGG [C33A G19U]	0.04
CCGCCUAACACUGCCAAUGCCGGUCCCAACCCAGGAUAAAAGUGGAGGGGGCGG [C33A G30C]	0.02
CCGCCUAACACUGCCAAUGCCGGUCCCAAUCCAGGAUAAAAGUGGAGGGGGCGG [C33A G30U]	0.02
CCGCCUAACACUGCCAAUGCCGGUCCCAAACCAGGAUAAAAGUGGAGGGGGCGG [C33A G30A]	0.02
CCGCCUAACACUGCCAAUGCCGGUCCCAAGCUCGAAUAAAAGUGGAGGGGGCGG [C32U G35A]	0.08
CCGCCUAACACUGCCAAUGCCGGUCCCAAGCUCGCAUAAAAGUGGAGGGGGCGG [C32U G35C]	0.06
CCGCCUAACACUGCCAAUGCCGGUCCCAAGCUCGUAUAAAAGUGGAGGGGGCGG [C32U G35U]	0.06
CCGCCUAACACUGCCAAUGCCGGUCCCAAGCUCGGAGAAAAGUGGAGGGGGCGG [C32U U37G]	0.26
CCGCCUAACACUGCCAAUGCCGGUCCCAAGCUCGGACAAAAGUGGAGGGGGCGG [C32U U37C]	0.16
CCGCCUAACACUGCCAAUGCCGGUCCCAAGCUCGGAAAAAAGUGGAGGGGGCGG [C32U U37A]	0.21
CCGCCUAACACUGCCAAUGCCCGUCCCAAGCCAGGAUAAAAGUGGAGGGGGCGG [C33A G22C]	0.22
CCGCCUAACACUGCCAAUGCCUGUCCCAAGCCAGGAUAAAAGUGGAGGGGGCGG [C33A G22U]	0.93
CCGCCUAACACUGCCAAUGCCAGUCCCAAGCCAGGAUAAAAGUGGAGGGGGCGG [C33A G22A]	0.87
CCGCCUAACACUGCCAAUGCCGGUCCCAAGCCAGGAUAAAAGUGGAAGGGGCGG [C33A G47A]	0.04
CCGCCUAACACUGCCAAUGCCGGUCCCAAGCCAGGAUAAAAGUGGAUGGGGCGG [C33A G47U]	0.04

Variant	self-cleavage
CCGCCUAACACUGCCAAUGCCGGUCCCAAGCCAGGAUAAAAGUGGACGGGGCGG [C33A G47C]	0.04
CCGCCUAACACUGCCAAUGCCGGUCCCAAGCUCGGAUAAAAGUGGAGGCGGCGG [C32U G49C]	0.03
CCGCCUAACACUGCCAAUGCCGGUCCCAAGCUCGGAUAAAAGUGGAGGAGGCGG [C32U G49A]	0.05
CCGCCUAACACUGCCAAUGCCGGUCCCAAGCUCGGAUAAAAGUGGAGGUGGCGG [C32U G49U]	0.05
CCGCCUAACACUGCCAAUGCCGGUCCCAAGCUCGGAUAAAAGUGGACGGGGCGG [C32U G47C]	0.04
CCGCCUAACACUGCCAAUGCCGGUCCCAAGCUCGGAUAAAAGUGGAUGGGGCGG [C32U G47U]	0.06
CCGCCUAACACUGCCAAUGCCGGUCCCAAGCUCGGAUAAAAGUGGAAGGGGCGG [C32U G47A]	0.06
CCGCCUAAUACUGCCAAUGCCGGUCCCAAGCCAGGAUAAAAGUGGAGGGGGCGG [C33A C9U]	0.07
CCGCCUAAAACUGCCAAUGCCGGUCCCAAGCCAGGAUAAAAGUGGAGGGGGCGG [C33A C9A]	0.05
CCGCCUAAGACUGCCAAUGCCGGUCCCAAGCCAGGAUAAAAGUGGAGGGGGCGG [C33A C9G]	0.08
CCGCCUAACACUGCCAAUGCCGGUCCCAAGCCAGGAUAAAAGUGCAGGGGGCGG [C33A G45C]	0.04
CCGCCUAACACUGCCAAUGCCGGUCCCAAGCCAGGAUAAAAGUGAAGGGGGCGG [C33A G45A]	0.06
CCGCCUAACACUGCCAAUGCCGGUCCCAAGCCAGGAUAAAAGUGUAGGGGGCGG [C33A G45U]	0.04
CCGCCUAACACUGCCAAUGCCGGUCCCAAGCCAGGAUAAAAGUCGAGGGGGCGG [C33A G44C]	0.09
CCGCCUAACACUGCCAAUGCCGGUCCCAAGCCAGGAUAAAAGUAGAGGGGGCGG [C33A G44A]	0.08
CCGCCUAACACUGCCAAUGCCGGUCCCAAGCCAGGAUAAAAGUUGAGGGGGCGG [C33A G44U]	0.1
CCGCCUAACACUGCCAAUGCCGGUCCCAAGCUCGGAUAAAAGUGGAGGGGGCUG [C32U G53U]	0.09
CCGCCUAACACUGCCAAUGCCGGUCCCAAGCUCGGAUAAAAGUGGAGGGGGCAG [C32U G53A]	0.09
CCGCCUAACACUGCCAAUGCCGGUCCCAAGCUCGGAUAAAAGUGGAGGGGGCCG [C32U G53C]	0.05
CCGCCUAACACUGCCAAUGCCGGACCCAAGCUCGGAUAAAAGUGGAGGGGGCGG [C32U U24A]	0.06
CCGCCUAACACUGCCAAUGCCGGGCCCAAGCUCGGAUAAAAGUGGAGGGGGCGG [C32U U24G]	0.01
CCGCCUAACACUGCCAAUGCCGGCCCCAAGCUCGGAUAAAAGUGGAGGGGGCGG [C32U U24C]	0.06
CCGCCUAACACUGCCAAUGCCGGUCCCAAGCCAGGAUAAAAGUGGAGGGGGAGG [C33A C52A]	0.11
CCGCCUAACACUGCCAAUGCCGGUCCCAAGCCAGGAUAAAAGUGGAGGGGGUGG [C33A C52U]	0.28
CCGCCUAACACUGCCAAUGCCGGUCCCAAGCCAGGAUAAAAGUGGAGGGGGGGG [C33A C52G]	0.17

Variant	self-cleavage
CCGCCUAACACUGCCAAUGCCGGUCCCAAGCUCGGAUAAAAGUCGAGGGGGCGG [C32U G44C]	0.09
CCGCCUAACACUGCCAAUGCCGGUCCCAAGCUCGGAUAAAAGUAGAGGGGGCGG [C32U G44A]	0.08
CCGCCUAACACUGCCAAUGCCGGUCCCAAGCUCGGAUAAAAGUUGAGGGGGCGG [C32U G44U]	0.07
CCGCCUAACACUGCCAAUGCCGGUCCCAAGCUCGGAUAAAAGUGGAGAGGGCGG [C32U G48A]	0.03
CCGCCUAACACUGCCAAUGCCGGUCCCAAGCUCGGAUAAAAGUGGAGCGGGCGG [C32U G48C]	0.03
CCGCCUAACACUGCCAAUGCCGGUCCCAAGCUCGGAUAAAAGUGGAGUGGGCGG [C32U G48U]	0.03
CCGCCUAACACUGCCAAUGCCGGUCCCAAGCCAGGAUAAAAAUGGAGGGGGCGG [C33A G42A]	0.06
CCGCCUAACACUGCCAAUGCCGGUCCCAAGCCAGGAUAAAACUGGAGGGGGCGG [C33A G42C]	0.06
CCGCCUAACACUGCCAAUGCCGGUCCCAAGCCAGGAUAAAAUUGGAGGGGGCGG [C33A G42U]	0.03
CCGCCUAACACUGCCAAUGCCGGUCCCAAGCCAGGAUAAAAGUGGAGGAGGCGG [C33A G49A]	0.05
CCGCCUAACACUGCCAAUGCCGGUCCCAAGCCAGGAUAAAAGUGGAGGUGGCGG [C33A G49U]	0.04
CCGCCUAACACUGCCAAUGCCGGUCCCAAGCCAGGAUAAAAGUGGAGGCGGCGG [C33A G49C]	0.04
CCGCCUAACACUGCCAAUGCCGGUCCCAAGCUCGGAUAAAAGCGGAGGGGGCGG [C32U U43C]	0.06
CCGCCUAACACUGCCAAUGCCGGUCCCAAGCUCGGAUAAAAGAGGAGGGGGCGG [C32U U43A]	0.09
CCGCCUAACACUGCCAAUGCCGGUCCCAAGCUCGGAUAAAAGGGGAGGGGGCGG [C32U U43G]	0.09
CCGCCUAACACUGCCAAUGCCGGUCCCAAGCUCGGAUAAAAUUGGAGGGGGCGG [C32U G42U]	0.03
CCGCCUAACACUGCCAAUGCCGGUCCCAAGCUCGGAUAAAACUGGAGGGGGCGG [C32U G42C]	0.07
CCGCCUAACACUGCCAAUGCCGGUCCCAAGCUCGGAUAAAAAUGGAGGGGGCGG [C32U G42A]	0.08
CCGCCUAACACUGCCAAUGCCGGUCCCAAGCCAGGAUAAAAGUGGAGGGGGCGG [C33A]	0.28
CCGCCUAACACUGCCAAUGCCGGUCCCAAGCCAGGAUAAAAGUGGAGCGGGCGG [C33A G48C]	0.05
CCGCCUAACACUGCCAAUGCCGGUCCCAAGCCAGGAUAAAAGUGGAGUGGGCGG [C33A G48U]	0.04
CCGCCUAACACUGCCAAUGCCGGUCCCAAGCCAGGAUAAAAGUGGAGAGGGCGG [C33A G48A]	0.04
